# Only some compounds are listed: those with a hit (about 1.8% of all), similar ones and a draw of the others.
# CHRM5 PAM: potentiates acetylcholine response at human M5 receptor | actives 0.3% (n = 360,000) | activation, % at 3 µM | AID 624038 | CHO-K1 hM5, Fluo-8 calcium, ACh EC20 PAM; 0% = ACh EC20, 100% = ACh EC100;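 active = activation above the run cutoff, the mean activation of all test compounds plus 3 SD, cut at about 18% in these data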
#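 System: CHO-K1 hM5 cells. Reagent: acetylcholine, EC20 level. Compound dosing: single dose, 3 µM nominal final test concentration. Timing: Post-acetylcholine fluorescence recording 140 s. Detection: Fluo-8 calcium fluorescence. Read-out: % activation, ACh-normalized. Benchmarks: ACh EC20 and EC100 wells. Repeats: singlicate, one well per test compound.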
# CHRM4 antagonist: antagonists of human muscarinic M4 receptor (CHRM4). inhibition, % at 3 µM. P08173. CHO-hM4 cells, ACh EC80, Fluo-8 calcium fluorescence. actives 0.73% (n = 360,000). AID 624125;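 active = inhibition above its plate's cutoff, the mean inhibition of sample wells plus 3 SD, cut at about 27% in these data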
# Target sequence (P08173 whole entry, looked up): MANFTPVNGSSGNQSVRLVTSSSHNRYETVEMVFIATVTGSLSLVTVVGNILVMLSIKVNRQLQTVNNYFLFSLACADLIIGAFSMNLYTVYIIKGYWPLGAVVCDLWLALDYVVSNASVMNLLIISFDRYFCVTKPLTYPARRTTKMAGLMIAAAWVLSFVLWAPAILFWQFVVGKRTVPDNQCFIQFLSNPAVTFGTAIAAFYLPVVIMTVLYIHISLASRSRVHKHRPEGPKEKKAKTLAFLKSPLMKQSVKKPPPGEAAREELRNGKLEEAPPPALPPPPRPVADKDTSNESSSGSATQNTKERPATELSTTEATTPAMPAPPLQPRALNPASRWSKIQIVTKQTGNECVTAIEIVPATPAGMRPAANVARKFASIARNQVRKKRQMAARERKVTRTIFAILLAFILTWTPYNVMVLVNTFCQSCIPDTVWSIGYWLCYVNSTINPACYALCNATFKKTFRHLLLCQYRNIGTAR
# CHRM5 antagonist: antagonists of human muscarinic M5 receptor (CHRM5); CHO-hM5 cells, Fluo-8 calcium fluorescence, ACh EC80; inhibition, % at 3 µM; actives 0.59% (n = 360,000); AID 624040;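 active = inhibition above a per-plate cutoff, the mean of that plate's test compounds plus 3 SD, cut at about 27% in these data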
# M4 PAM: positive allosteric modulators of human muscarinic M4 receptor. P08173. CHO-K1 hM4/Gqi5, Fluo-8 calcium fluorescence, ACh EC20; 0% = ACh EC20, 100% = maximal ACh. activation, % at 3 µM. actives 0.4% (n = 360,000);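 active = activation above its plate's cutoff, the mean activation of sample wells plus 3 SD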
# M4 ag: agonists of human muscarinic M4 receptor (CHRM4); P08173; CHO-K1 hM4/Gqi5, Fluo-8 calcium fluorescence; vehicle 0%, full acetylcholine response 100%; activation, % at 3 µM; actives 0.14% (n = 360,000); AID 624127;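 active = activation above the run mean over all test wells plus 3 SD, cut at about 32% in these data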;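 note: peak over basal fluorescence ratio per well then scaled between controls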
# CHRM5 agonist: CHRM5 agonism in calcium assay. P08912. CHO-K1 hM5 cells, Fluo-8 calcium fluorescence; 0% DMSO wells, 100% maximal acetylcholine response. activation, % at 3 µM. actives 0.19% (n = 360,000). AID 624037;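 active = activation above the run's mean over test compounds plus 3 SD, cut at about 23% in these data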;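 note: signal is peak over basal fluorescence ratio across the kinetic read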
# Numbers stand for hits; . = inactive.
SMILES,CHRM5 PAM,CHRM4 antagonist,CHRM5 antagonist,M4 PAM,M4 ag,CHRM5 agonist
CCCCNC(=O)CSc1nc2ccc(Nc3nc(N4CCOCC4)nc(N4CCOCC4)n3)cc2s1,.,.,.,.,.,.
CNc1sc(C(=O)c2ccccc2F)c(N)c1-c1nc2ccccc2s1,.,34,.,.,.,.
Cc1cccc(OC(=O)C2C(c3ccccc3)C(C(=O)O)C2c2ccccc2)c1 (centres undefined),.,.,.,31,.,.
Nc1ncnc2c1ncn2C1CCCO1 (centres undefined),.,.,.,.,.,27.6
Cc1nc2sc(C(c3ccc(Cl)cc3)N3CC(C)OC(C)C3)c(O)n2n1 (centres undefined),.,.,.,17,.,.
COc1cc(CN(C)CC2CCCN(CCc3cccc(C(F)(F)F)c3)C2)ccc1O (centres undefined),.,.,.,.,.,.
COc1ccc(/C=N/NC(=O)CCn2cnc(-c3ccccc3)c2-c2ccccc2)cc1,.,85.2,.,.,.,.
CC1(C(=O)NS(=O)(=O)c2cccc(F)c2)CCN1C(=O)CCC1CCCC1 (centres undefined),.,.,.,.,.,.
CCN(c1ccccc1)S(=O)(=O)c1c(C)noc1C,.,.,.,.,.,.
CSc1ncccc1C(=O)OCC(=O)c1cccc(Br)c1,.,.,.,.,.,.
COC(=O)c1cc(S(=O)(=O)Nc2ccc(C)cn2)c[nH]1,.,.,27,.,.,.
Cc1ccc(-n2nnnc2SCC(=O)NC2CC2)cc1C,.,.,.,.,.,.
COc1ccc(CNC(=O)Nc2nc(C(N)Cc3ccc(Cl)cc3)cs2)cc1 (centres undefined),.,33.1,.,.,.,.
COc1ccc(Cc2n[nH]c(=S)n2NC(=O)Nc2ccc(Cl)c(Cl)c2)cc1,.,.,30,.,.,.
Cc1cccc(NC2=C(C#N)C(=O)NC3(CCCC3)S2)c1,.,.,.,15,.,.
Cc1ccc(S(=O)(=O)N2C=CC(C(F)(F)F)=NCC2)cc1,.,.,.,18,.,.
O=C(Nc1ccc(N2CCOCC2)cc1N1CCOCC1)c1ncoc1-c1cccc(F)c1,.,.,.,.,.,.
O=P(OC1CCCCC1)(OC1CCCCC1)C(Nc1ccccc1)c1cccnc1 (centres undefined),.,.,31,.,.,.
CCOC(=O)c1c(NC(=O)COC(=O)CCOc2ccc(C)cc2)sc(C(=O)N(C)C)c1C,19,.,.,.,.,.
CC1(C(=O)O)CCCN1C(=O)c1cccc2ccccc12 (centres undefined),.,.,.,.,.,.
CCCCn1c(N)c(N(CCOC)C(=O)C2CCN(S(=O)(=O)c3ccc(C)cc3)CC2)c(=O)[nH]c1=O,.,.,.,.,.,.
CN(CCOC(=O)C1c2ccccc2Oc2ccccc21)C(C)(C)C,.,99.0,98.3,.,.,.
O=C(O)COc1cccc2ccccc12,.,.,.,.,.,.
CCN(CC(=O)Nc1ccccc1C(F)(F)F)C(=O)c1ccc(-n2nc(C)c(CCC(=O)OC)c2C)cc1,.,.,.,.,.,.
CCOP(=O)(OCC)C(Nc1ccccc1)c1cccnc1 (centres undefined),.,.,.,.,.,.
SMILES,CHRM5 PAM,CHRM4 antagonist,CHRM5 antagonist,M4 PAM,M4 ag,CHRM5 agonist
S=c1nc[nH]c2c1ncn2C1CCCO1 (centres undefined),18.7,.,.,.,.,.
N#CC1=C(N)C(C#N)(C#N)[C@H](c2ccncc2)[C@H]2CN(C(=O)OCc3ccccc3)CC=C12,.,.,.,35,.,.
COc1ccc(C2=NOC(Cn3nc(-c4ccccc4C)cc3C(=O)O)C2)cc1 (centres undefined),.,.,.,.,.,.
CNc1nc(NCc2cccc(OC)c2)c2sccc2n1,.,.,.,.,.,.
COc1ccc(C)cc1-n1nnnc1SCC(=O)NC1CCS(=O)(=O)C1 (centres undefined),.,.,.,.,.,.
COC(=O)c1ccc(CN2CCC(Oc3ccc(C(=O)N4CCCCC4)cc3)CC2)cc1,.,62.5,.,.,.,.
COc1ccccc1OCC(=O)N1CCN(C(=O)c2ccco2)CC1,.,.,.,.,.,.
Cc1nc2c(C(F)(F)F)cccc2c2c1CCS2,19,.,.,.,.,.
CC1(C)OC(=O)CC1C(=O)NCc1ccccc1 (centres undefined),25.5,.,.,.,.,.
Cc1ccc(C(=O)NNC(=S)NC(=O)c2ccc(Cl)cc2Cl)cc1,.,35.8,.,.,160.4,76.8
CN1CCN(c2nc3cc(N4CCOCC4)ccc3s2)CC1,.,.,.,.,.,.
N#CC1=C(SCC(=O)NC2CC2)NC(=O)C(C#N)C12CCCCC2 (centres undefined),.,.,.,.,.,.
O=C1CSC2(C(=O)N3CCCc4cccc2c43)N1c1cccc(C(F)(F)F)c1 (centres undefined),.,50.3,30.0,.,.,.
COCCNc1ncnc2c1ncn2[C@H]1CN(Cc2cc(OC)c(OC)c(OC)c2)C[C@@H](CO)O1,.,.,.,.,.,.
CN(C)/C=C1\C=C2C(=O)c3ccccc3N2C1=O,.,.,.,.,65,110
O=C(OCC(=O)N1CCN(C(=O)c2ccco2)CC1)c1cccc(S(=O)(=O)N2CCc3ccccc32)c1,.,.,.,.,.,.
CN(C)C(=O)c1cccc(COc2ccc(N3C(N)=NC(N)=NC3(C)C)cc2Cl)c1,.,.,.,.,.,.
COC(=O)[C@]12CCCCC=C1N(Cc1ccc3c(c1)OCO3)C(=O)[C@H](CC(=O)NCCCN1CCCC1=O)C2,.,.,.,.,.,.
COc1ccc(N2CC(C(=O)Nc3nnc(SCC(=O)NCC4CCCO4)s3)CC2=O)cc1 (centres undefined),.,.,.,.,.,.
COc1ccccc1C(=O)N1CCN(C(=O)[C@H]2O[C@@H](n3ccc(N)nc3=O)[C@H](O)[C@@H]2O)CC1,.,.,.,.,.,.
Cc1ccc(C2/C(=C(\O)c3ccc4c(c3)OCCO4)C(=O)C(=O)N2Cc2cccnc2)cc1 (centres undefined),.,.,.,.,.,.
O=C(O)CCC(=O)NNc1nc2ccccc2nc1-c1ccccc1,19,.,.,.,.,.
CSc1ccc(/C=N/NC(=O)CN2CCN(Cc3ccc(C)cc3)CC2)cc1,.,42.2,.,.,.,.
CCN(CC)CCC#CC(O)(c1ccccc1)C1CCCCC1 (centres undefined),.,94,98,.,.,.
COC(=O)c1cn(NC(=O)c2cc(OC)c(OC)c(OC)c2)c(=O)c2ccccc12,23.5,.,.,.,.,.
Cc1ccc(CNCC(O)(c2ccccc2)c2ccc(Cl)cc2)cc1 (centres undefined),.,.,.,.,.,.
CCC(=O)N1CCN(c2ccccc2NC(=O)COc2cc(C)ccc2C(C)C)CC1,.,.,27,.,.,.
